Screening data from PubChem BioAssay.
This excerpt belongs to a sample that is enriched for hits.
RORa inhibitor: RORA (human) inhibition. P35398. CHO-K1 Gal4-RORA LBD luciferase reporter, luminescence. inhibition, % at 10 µM. 65,000 compounds, 0.43% hits. AID 561;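 active = inhibition above the mean of all tested compounds plus 3 SD, cut at about 52% in these data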
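Material: transiently transfected CHO-K1 cells, Gal4-DBD/human RORA-LBD fusion plus 5xGal4-luciferase reporter; doses: single concentration per compound, 10 µM final; incubation: 20 h at 37 °C; detection: luminescence from basal luciferase reporter expression; read-out: % inhibition of basal luciferase versus +RORA/-RORA DMSO controls; replication: tested once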
Large screens that a line does not name were inactive.

O=C(Nc1nc(-c2ccccn2)cs1)c1ccc(Cl)s1	RORa inhibitor 64.9
CCOc1cc(N2CCOCC2)c(OCC)cc1NS(=O)(=O)c1ccc(Cl)s1	none
O=S(=O)(C/C(=C/CO)S(=O)(=O)c1ccccc1)c1ccccc1	RORa inhibitor 89.2
CCC(=O)N1CCc2cc(S(=O)(=O)N3CCc4ccccc4C3)ccc21	none
Cc1cc(NC(=O)C2CCN(S(=O)(=O)Cc3ccccc3)CC2)ccc1-n1cnnn1	none
CCCCc1ccc(S(=O)(=O)Nc2cc(C)on2)cc1	none
CC1CCCCC1NC(=O)CSc1nc2ccccc2c(=O)n1Cc1ccco1 (configuration not stated)	none
Cc1ccc(OCC(=O)n2nc(C)cc2C)c(Br)c1	none
O=C(O)c1ccccc1C(=O)Nc1ccccn1	none
CCc1ccc(-n2c(O)cnc2Nc2nc(C)cc(C)n2)cc1	none
Cn1c(-c2ccccc2)cc2c3no[n+]([O-])c3ccc21	RORa inhibitor 66.4
Cc1ccc(-c2ccc(/C=N/c3ncn[nH]3)o2)cc1Cl	none
CC(=O)NC(CCS(C)(=O)=O)C(=O)Nc1cccc2ccccc12 (configuration not stated)	none
